Source: ChEMBL document CHEMBL4382237, “Design, Synthesis, and Biological Evaluation of 2-Nitroimidazopyrazin-one/-es with Antitubercular and Antiparasitic Activity” (J Med Chem, 2018)
Converted amounts (≈) assume the structure as drawn.

Experiments:
[1] = test system: Entamoeba histolytica; assay: Antiparasitic activity against Entamoeba histolytica HM-1:IMSS trophozoites after 24 to 48 hrs by CellTiter-Glo luminescent cell viability assay; type: functional, organism-based
In short: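 Axenic trophozoites were kept in TYI-S-33 with penicillin (100 U/mL) and streptomycin (100 µg/mL) and harvested in log phase. 5000 parasites per well were exposed to a final 8-point two-fold series of 0.39–50 µM, from 10 mM DMSO stocks. Plates were incubated 24–48 h at 37 °C under anaerobic conditions. ATP luminescence viability was read in triplicate. Percent inhibition is given at the highest concentration tested.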

[2] = test system: Giardia intestinalis; assay: Antiparasitic activity against Giardia lamblia WB trophozoites after 24 to 48 hrs by CellTiter-Glo luminescent cell viability assay; conditions: Giardia duodenalis
[3] = test system: Trypanosoma brucei brucei; assay: Antiparasitic activity against bloodstream form of Trypanosoma brucei brucei strain 427 after 48 hrs by resazurin dye-based assay; type: functional, organism-based; conditions: strain 427, 48 h
[4] = test system: Mycobacterium tuberculosis; assay: Antibacterial activity against Mycobacterium tuberculosis H37Rv after 5 days under normoxic condition by resazurin dye-based fluorescence assay; type: functional, organism-based
In short: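 H37Rv grown in 7H9/ADC/glycerol/Tyloxapol to mid-exponential phase, diluted to OD600 0.001 (~2 x 10^4 CFU/mL) in 7H9S with serially diluted compound. Incubated 5 days at 37 °C, then resazurin and Tween-80 added. Fluorescence (ex 530/em 590 nm) read after 24 h, normalised to no-drug and no-bacteria wells.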

[5] = test system: Mycobacterium tuberculosis; assay: Antibacterial activity against non-replicating Mycobacterium tuberculosis H37Rv after 5 days under hypoxic condition by resazurin dye-based fluorescence assay; type: functional; conditions: 120 h
In short: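 Same H37Rv inoculum (OD600 0.001, ~2 x 10^4 CFU/mL) in 7H9S with serially diluted compound. Plates held 5 days at 0.1% oxygen, then resazurin plus Tween-80 added.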

[6] = test system: Clostridioides difficile; assay: Antibacterial activity against Clostridium difficile 630 ATCC BAA-1382 by broth microdilution assay; type: functional
In short: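 Broth microdilution run essentially per an earlier report. MIC taken as the lowest concentration with no visible growth. Replicates typically agreed within one 2-fold dilution. The median MIC is reported, with a range where the median fell between two tested concentrations.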

Which IC50 ([1]; read-out: IC50) does the source give for `Cc1ccc(COc2nc(C)cn3cc([N+](=O)[O-])nc23)cc1` here?
Its IC50 is 30 µM.

What about the IC50 ([1]; read-out: pIC50 (converted)) of the same compound?
Its IC50 is 31.6 µM.

What about the IC50 [2] of the same compound?
Its IC50 is 5.7 µM.

And the IC50 ([2]; read-out: pIC50 (converted))?
The IC50 was 6.31 µM.

For `Cc1nc(OCc2ccccc2OC(F)(F)F)c2nc([N+](=O)[O-])cn2c1C`, which IC50 ([1]; read-out: IC50) is on record?
Its IC50 is > 50 µM.

And the IC50 ([1]; read-out: pIC50 (converted))?
Its IC50 is > 50.1 µM.

What about the IC50 ([3]; read-out: IC50) of the same compound?
The IC50 was 1.9 µM.

What about the IC50 ([3]; read-out: pIC50 (converted)) of the same compound?
The IC50 was 2 µM.

What about the MIC [4] of the same compound?
The MIC was >32 mg/L.

And the IC50 [2]?
Its IC50 is > 50 µM.

What about the IC50 ([2]; read-out: pIC50 (converted)) of the same compound?
Its IC50 is > 50.1 µM.

What about the MIC [5] of the same compound?
Its MIC is > 32 mg/L.

For `NC(=O)c1nc([N+](=O)[O-])cn1Cc1ccc(OC(F)(F)F)cc1`, which IC50 ([1]; read-out: IC50) is on record?
The IC50 was > 25 µM.

What about the MIC [6] of the same compound?
Its MIC is > 64 mg/L.

And the IC50 [2]?
The IC50 was 4.1 to 50 µM.

What about the MIC [5] of the same compound?
The MIC was > 32 mg/L.

`O=C(NCc1ccc(F)cc1)c1ncc([N+](=O)[O-])[nH]1` was tested. Which IC50 ([1]; read-out: IC50) did it give?
Its IC50 is 2.2 to 4.5 µM.

What about the MIC [6] of the same compound?
The MIC was 4 to 16 mg/L (≈ 15.1 to 60.6 µM).

And the IC50 [2]?
Its IC50 is 0.2 to 0.5 µM.

And the MIC [5]?
Its MIC is > 32 mg/L.

With `CC(=O)OCCOc1nc(-c2ccccc2)cn2cc([N+](=O)[O-])nc12` as the compound, how does the IC50 ([1]; read-out: IC50) read?
The IC50 was > 50 µM.

What about the IC50 ([1]; read-out: pIC50 (converted)) of the same compound?
Its IC50 is > 50.1 µM.

What about the IC50 ([3]; read-out: IC50) of the same compound?
The IC50 was 1.5 µM.

And the IC50 ([3]; read-out: pIC50 (converted))?
The IC50 was 1.58 µM.

And the IC50 [2]?
Its IC50 is 1.9 µM.

What about the IC50 ([2]; read-out: pIC50 (converted)) of the same compound?
The IC50 was 2 µM.

And the MIC [5]?
Its MIC is > 32 mg/L.

How did the IC50 ([1]; read-out: IC50) turn out when `Cc1cn2cc([N+](=O)[O-])nc2c(=O)n1Cc1cccc(OC(F)(F)F)c1` was run?
Its IC50 is 16 µM.

What about the IC50 ([1]; read-out: pIC50 (converted)) of the same compound?
Its IC50 is 15.8 µM.

What about the IC50 ([3]; read-out: IC50) of the same compound?
Its IC50 is 1.1 µM.

And the IC50 ([3]; read-out: pIC50 (converted))?
The IC50 was 1.26 µM.

And the MIC [4]?
Its MIC is >32 mg/L.

What about the IC50 [2] of the same compound?
The IC50 was 2.8 µM.

And the IC50 ([2]; read-out: pIC50 (converted))?
Its IC50 is 2.51 µM.

What about the MIC [5] of the same compound?
Its MIC is > 32 mg/L.

What does the source list for `Cc1ccc(COc2nc(C)c(C)n3cc([N+](=O)[O-])nc23)cc1`?
IC50 ([1]; read-out: IC50): > 50 µM; IC50 ([1]; read-out: pIC50 (converted)): > 50.1 µM; IC50 ([3]; read-out: IC50): 2.2 µM; IC50 ([3]; read-out: pIC50 (converted)): 2.51 µM; MIC [4]: >32 mg/L; IC50 [2]: 5.8 µM; IC50 ([2]; read-out: pIC50 (converted)): 6.31 µM; MIC [5]: > 32 mg/L

Which results are given for `Cc1ccc(Cn2c(C)cn3cc([N+](=O)[O-])nc3c2=O)cc1`?
IC50 ([1]; read-out: IC50): 10 µM; IC50 ([1]; read-out: pIC50 (converted)): 10 µM; IC50 ([3]; read-out: IC50): 0.56 µM; IC50 ([3]; read-out: pIC50 (converted)): 0.501 µM; MIC [4]: >32 mg/L; IC50 [2]: 4.4 µM; IC50 ([2]; read-out: pIC50 (converted)): 3.98 µM; MIC [5]: > 32 mg/L

Which results are given for `Cc1cn2cc([N+](=O)[O-])nc2c(=O)[nH]1`?
IC50 ([1]; read-out: IC50): > 50 µM; IC50 ([1]; read-out: pIC50 (converted)): > 50.1 µM; IC50 ([3]; read-out: IC50): 3.6 µM; IC50 ([3]; read-out: pIC50 (converted)): 3.98 µM; MIC [4]: >32 mg/L; IC50 [2]: 50 µM; IC50 ([2]; read-out: pIC50 (converted)): 50.1 µM; MIC [5]: > 32 mg/L

Which results are given for `Cc1cn2cc([N+](=O)[O-])nc2c(=O)n1CCO`?
IC50 ([1]; read-out: IC50): > 50 µM; IC50 ([1]; read-out: pIC50 (converted)): > 50.1 µM; IC50 ([3]; read-out: IC50): 4.6 µM; IC50 ([3]; read-out: pIC50 (converted)): 5.01 µM; IC50 [2]: > 50 µM; IC50 ([2]; read-out: pIC50 (converted)): > 50.1 µM; MIC [5]: > 32 mg/L

Which IC50 ([1]; read-out: IC50) does the source give for `Cc1[nH]c(=O)c2nc([N+](=O)[O-])cn2c1C` here?
The IC50 was > 50 µM.

And the IC50 ([1]; read-out: pIC50 (converted))?
The IC50 was > 50.1 µM.

What about the IC50 ([3]; read-out: IC50) of the same compound?
The IC50 was 2.6 µM.

What about the IC50 ([3]; read-out: pIC50 (converted)) of the same compound?
Its IC50 is 2.51 µM.

And the MIC [4]?
The MIC was >32 mg/L.

What about the IC50 [2] of the same compound?
Its IC50 is 50 µM.

And the IC50 ([2]; read-out: pIC50 (converted))?
The IC50 was 50.1 µM.

What about the MIC [5] of the same compound?
Its MIC is > 32 mg/L.

For `O=[N+]([O-])c1cn2cc(-c3ccccc3)nc(OCCO)c2n1`, which IC50 ([1]; read-out: IC50) is on record?
Its IC50 is > 50 µM.

What about the IC50 ([1]; read-out: pIC50 (converted)) of the same compound?
The IC50 was > 50.1 µM.

What about the IC50 ([3]; read-out: IC50) of the same compound?
The IC50 was 1.1 µM.

And the IC50 ([3]; read-out: pIC50 (converted))?
The IC50 was 1 µM.

And the IC50 [2]?
Its IC50 is 5.2 µM.

And the IC50 ([2]; read-out: pIC50 (converted))?
The IC50 was 5.01 µM.

And the MIC [5]?
The MIC was > 32 mg/L.

For `Cc1c(C)n2cc([N+](=O)[O-])nc2c(=O)n1Cc1ccccc1OC(F)(F)F`, which IC50 ([1]; read-out: IC50) is on record?
Its IC50 is 18 µM.

And the IC50 ([1]; read-out: pIC50 (converted))?
Its IC50 is 20 µM.

And the IC50 ([3]; read-out: IC50)?
The IC50 was 0.78 µM.

What about the IC50 ([3]; read-out: pIC50 (converted)) of the same compound?
Its IC50 is 0.794 µM.

And the MIC [4]?
Its MIC is >32 mg/L.

What about the IC50 [2] of the same compound?
Its IC50 is 5.3 µM.

And the IC50 ([2]; read-out: pIC50 (converted))?
Its IC50 is 5.01 µM.

What about the MIC [5] of the same compound?
Its MIC is > 32 mg/L.

`Cc1cn2cc([N+](=O)[O-])nc2c(OCc2ccccc2OC(F)(F)F)n1` was tested. Which IC50 ([1]; read-out: IC50) did it give?
Its IC50 is > 50 µM.

What about the IC50 ([1]; read-out: pIC50 (converted)) of the same compound?
The IC50 was > 50.1 µM.

And the IC50 ([3]; read-out: IC50)?
The IC50 was 1.2 µM.

And the IC50 ([3]; read-out: pIC50 (converted))?
The IC50 was 1.26 µM.

What about the MIC [4] of the same compound?
Its MIC is >32 mg/L.

And the IC50 [2]?
The IC50 was 5.7 µM.

What about the IC50 ([2]; read-out: pIC50 (converted)) of the same compound?
The IC50 was 6.31 µM.

And the MIC [5]?
The MIC was > 32 mg/L.

What does the source list for `Cc1nc(OCc2cccc(OC(F)(F)F)c2)c2nc([N+](=O)[O-])cn2c1C`?
IC50 ([1]; read-out: IC50): 27 µM; IC50 ([1]; read-out: pIC50 (converted)): 25.1 µM; IC50 ([3]; read-out: IC50): 1.4 µM; IC50 ([3]; read-out: pIC50 (converted)): 1.26 µM; MIC [4]: >32 mg/L; IC50 [2]: 3.9 µM; IC50 ([2]; read-out: pIC50 (converted)): 3.98 µM; MIC [5]: > 32 mg/L

What does the source list for `Cc1cn2cc([N+](=O)[O-])nc2c(=O)n1Cc1ccccc1OC(F)(F)F`?
IC50 ([1]; read-out: IC50): 9.1 µM; IC50 ([1]; read-out: pIC50 (converted)): 10 µM; IC50 ([3]; read-out: IC50): 2.1 µM; IC50 ([3]; read-out: pIC50 (converted)): 2 µM; MIC [4]: >32 mg/L; IC50 [2]: 3.3 µM; IC50 ([2]; read-out: pIC50 (converted)): 3.16 µM; MIC [5]: > 32 mg/L

How did the MIC [6] turn out when `O=c1c2nc([N+](=O)[O-])cn2ccn1Cc1ccccc1` was run?
The MIC was > 64 mg/L.
